In ChEMBL document CHEMBL4346661, “Design, synthesis and evaluation of novel diaryl-1,5-diazoles derivatives bearing morpholine as potent dual COX-2/5-LOX inhibitors and antitumor agents” (Eur J Med Chem, 2019):

Tests used:
[1] = Inhibition of 5-LOX assessed as calcium ionophore A23187-stimulated LTB4 production preincubated for 30 mins followed by calcium ionophore A23187 addition and measured after 30 mins by ELISA
HeLa = assay: Antiproliferative activity against human HeLa cells incubated for 48 hrs by MTT assay; assay type: functional, cell-based
Method in brief: (§1)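 MTT assay on F10 (murine melanoma), HeLa, A549, MCF-7 and 293T (human renal epithelium) cells. IC50 given as mean ± SD of three independent experiments.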

A549 = assay: Antiproliferative activity against human A549 cells incubated for 48 hrs by MTT assay; assay type: functional, cell-based; conditions: A549, 48 h
Method in brief: as §1

HEK-293T = assay: Antiproliferative activity against human 293T cells incubated for 48 hrs by MTT assay; assay type: cell-based
Method in brief: as §1

MCF7 = assay: Antiproliferative activity against human MCF7 cells incubated for 48 hrs by MTT assay; assay type: functional, cell-based; conditions: MCF7, 48 h
Method in brief: as §1

[2] = biological target: T1, Prostaglandin G/H synthase 2 (Homo sapiens, UniProt P35354); assay: Inhibition of COX2 (unknown origin) using arachidonic acid as substrate incubated for 10 mins by Ellman's reagent based COX-1/COX-2 ELISA assay
T1 sequence (P35354 whole entry): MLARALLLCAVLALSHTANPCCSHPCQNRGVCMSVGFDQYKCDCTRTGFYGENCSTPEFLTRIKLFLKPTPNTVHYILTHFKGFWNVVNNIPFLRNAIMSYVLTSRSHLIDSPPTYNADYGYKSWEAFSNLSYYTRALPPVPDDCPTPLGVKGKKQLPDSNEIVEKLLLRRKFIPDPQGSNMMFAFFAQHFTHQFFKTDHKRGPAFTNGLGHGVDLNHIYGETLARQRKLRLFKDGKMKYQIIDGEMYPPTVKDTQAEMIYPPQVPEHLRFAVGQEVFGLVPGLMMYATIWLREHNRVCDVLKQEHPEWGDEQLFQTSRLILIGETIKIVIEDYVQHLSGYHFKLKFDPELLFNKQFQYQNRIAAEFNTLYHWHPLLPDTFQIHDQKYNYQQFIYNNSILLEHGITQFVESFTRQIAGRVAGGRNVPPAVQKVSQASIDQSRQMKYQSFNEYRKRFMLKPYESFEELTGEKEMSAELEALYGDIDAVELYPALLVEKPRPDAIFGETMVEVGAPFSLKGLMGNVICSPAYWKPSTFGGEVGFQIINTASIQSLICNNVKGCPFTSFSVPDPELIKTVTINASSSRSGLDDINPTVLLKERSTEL

B16-F10 = assay: Antiproliferative activity against mouse B16F10 cells incubated for 48 hrs by MTT assay; assay type: functional, cell-based; conditions: B16-F10, 48 h
Method in brief: as §1

IC50 [1] [nM]	IC50 (HeLa) [µM]	IC50 (A549) [µM]	IC50 (MCF7) [µM]	IC50 [2] [nM]	IC50 (B16-F10) [µM]	Structure (SMILES)	IC50 (HEK-293T) [µM]
980	22.6	20	17.9	310	> 100	NS(=O)(=O)c1ccc(-n2nc(C(=O)N3CCOCC3)cc2-c2ccc(Br)cc2)cc1	160
1190	20.3	16	17.9	1950	13	COc1cccc(-c2cc(C(=O)N3CCSCC3)nn2-c2ccc(S(N)(=O)=O)cc2)c1	177
1210	16	17.7	14.6	1280	12.1	NS(=O)(=O)c1ccc(-n2nc(C(=O)N3CCSCC3)cc2-c2ccc(Br)cc2)cc1	197
2590	27.7	25.2	20	390	21.8	NS(=O)(=O)c1ccc(-n2nc(C(=O)N3CCOCC3)cc2-c2ccc(C(F)(F)F)cc2)cc1	199
2310	> 100	> 100	39.8	230	> 100	NS(=O)(=O)c1ccc(-n2nc(C(=O)N3CCSCC3)cc2-c2ccc(Cl)cc2)cc1	232
	26.5	22.5	24.8		23.8	NS(=O)(=O)c1ccc(-n2nc(C(=O)O)cc2-c2ccc(C(F)(F)F)cc2)cc1	190
1330	17.9	24.6	15.8	240	14.6	NS(=O)(=O)c1ccc(-n2nc(C(=O)N3CCOCC3)cc2-c2cccc(Cl)c2)cc1	114
1240	> 100	22.8	17.9	930	21.4	Cc1ccc(-c2cc(C(=O)N3CCOCC3)nn2-c2ccc(S(N)(=O)=O)cc2)cc1	190
970	21.6	> 100	16.5	970	32.3	CCOc1ccc(-c2cc(C(=O)N3CCSCC3)nn2-c2ccc(S(N)(=O)=O)cc2)cc1	169
1570	13.6	19.9	18.1	890	15.5	Cc1ccc(-c2cc(C(=O)N3CCSCC3)nn2-c2ccc(S(N)(=O)=O)cc2)cc1	106
1190	> 100	26.1	16.5	690	16.2	NS(=O)(=O)c1ccc(-n2nc(C(=O)N3CCOCC3)cc2-c2ccccc2)cc1	184
840	> 100	> 100	19.3	210	18.1	NS(=O)(=O)c1ccc(-n2nc(C(=O)OCCN3CCOCC3)cc2-c2ccc(F)cc2)cc1	146
1270	29.2	18.2	18.2	210	26.4	NS(=O)(=O)c1ccc(-n2nc(C(=O)N3CCSCC3)cc2-c2ccc(F)cc2)cc1	174
1010	24.1	17.2	19.7	1210	13.2	COc1ccc(-c2cc(C(=O)N3CCSCC3)nn2-c2ccc(S(N)(=O)=O)cc2)cc1	211
890	20	19.5	23	310	> 100	NS(=O)(=O)c1ccc(-n2nc(C(=O)NCCN3CCOCC3)cc2-c2ccc(Cl)cc2)cc1	112
3410	> 100	30.8	18.9	670	> 100	NS(=O)(=O)c1ccc(-n2nc(C(=O)N3CCSCC3)cc2-c2ccccc2)cc1	164
2010	51.3	25.7	18.9	230	30.1	NS(=O)(=O)c1ccc(-n2nc(C(=O)N3CCOCC3)cc2-c2cccc(F)c2)cc1	180
1790	> 100	> 100	> 100	350	> 100	NS(=O)(=O)c1ccc(-n2nc(C(=O)N3CCOCC3)cc2-c2ccc(Cl)cc2)cc1	> 300
930	21.6	19.6	16	2010	20.8	COc1ccc(-c2cc(C(=O)N3CCOCC3)nn2-c2ccc(S(N)(=O)=O)cc2)cc1	207
950	27.2	41.7	15	2990	18.6	CCOc1ccc(-c2cc(C(=O)N3CCOCC3)nn2-c2ccc(S(N)(=O)=O)cc2)cc1	116

Second part, the compound before the results:

Structure (SMILES)	IC50 [1] [nM]	IC50 (HeLa) [µM]	IC50 (A549) [µM]	IC50 (MCF7) [µM]	IC50 [2] [nM]	IC50 (B16-F10) [µM]	IC50 (HEK-293T) [µM]
NS(=O)(=O)c1ccc(-n2nc(C(=O)NCCCN3CCOCC3)cc2-c2ccccc2)cc1	930	27.4	20.5	18.1	420	21.8	156
NS(=O)(=O)c1ccc(-n2nc(C(=O)OCCN3CCOCC3)cc2-c2ccc(Cl)cc2)cc1	870	25.4	23	25.8	250	22	122
COc1ccc(-c2cc(C(=O)NCCN3CCOCC3)nn2-c2ccc(S(N)(=O)=O)cc2)cc1	910	20.4	17.6	15	870	19.5	144
NS(=O)(=O)c1ccc(-n2nc(C(=O)OCCCN3CCOCC3)cc2-c2ccc(Cl)cc2)cc1	850	21.4	> 100	22.1	5470	26.8	189
CCOc1ccc(-c2cc(C(=O)OCCN3CCOCC3)nn2-c2ccc(S(N)(=O)=O)cc2)cc1	790	29.8	21.5	18.8	1110	20.2	116
CCOc1ccc(-c2cc(C(=O)NCCCN3CCOCC3)nn2-c2ccc(S(N)(=O)=O)cc2)cc1	840	19.2	17.8	15	910	12.9	138
CCOc1ccc(-c2cc(C(=O)OCCCN3CCOCC3)nn2-c2ccc(S(N)(=O)=O)cc2)cc1	720	> 100	> 100	15.4	7640	> 100	179
CCOc1ccc(-c2cc(C(=O)NCCN3CCOCC3)nn2-c2ccc(S(N)(=O)=O)cc2)cc1	860	20.8	16.5	25.8	850	24.2	155
COc1ccc(-c2cc(C(=O)NCCCN3CCOCC3)nn2-c2ccc(S(N)(=O)=O)cc2)cc1	980	> 100	19.2	16.3	710	13	200
NS(=O)(=O)c1ccc(-n2nc(C(=O)OCCN3CCOCC3)cc2-c2ccc(C(F)(F)F)cc2)cc1	810	24.6	27.8	16.7	190	21.5	148
NS(=O)(=O)c1ccc(-n2nc(C(=O)NCCN3CCOCC3)cc2-c2ccccc2)cc1	960	21.8	> 100	39.2	640	30.8	151
NS(=O)(=O)c1ccc(-n2nc(C(=O)OCCCN3CCOCC3)cc2-c2ccccc2)cc1	820	22.4	17.7	17.2	560	22.7	95.5
COc1ccc(-c2cc(C(=O)OCCCN3CCOCC3)nn2-c2ccc(S(N)(=O)=O)cc2)cc1	870	26.7	18.2	19.8	1050	13.7	169
